Data from ChEMBL document CHEMBL3792330, “Designed Glycopeptidomimetics Disrupt Protein-Protein Interactions Mediating Amyloid β-Peptide Aggregation and Restore Neuroblastoma Cell Viability” (J Med Chem, 2016).
Activity calls are given as the source filed them. No cut-off for these calls is given here. *1 amine or outer side, *2 acyl side, *3 side chain or, on linkers, in order; H or OH if unused. Where a SMILES comes first, the peptide text is derived from it. [ ]: non-standard residue; d: D form. X1 = O=C(CCOC[C@H]1O[C@@H](OCCCN[*:1])[C@H](O)[C@@H](O)[C@@H]1O)[*:2]

How the values were obtained:
[1] = molecular target: Amyloid-beta precursor protein (Homo sapiens) (UniProt P05067); assay: Inhibition of amyloid beta (1 to 42) (unknown origin) fibril formation assessed as extension of aggregation half life at compound/protein ratio of 1/1 after 42 hrs by ThT fluorescence assay relative to control; set-up: Activity: scale not given: the % may be the effect or the level left
Procedure, shortened: (§1)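 Aβ1-42 (1 mM in 1% ammonia, diluted in buffer) added to a final 10 μM into 40 μM ThT in 10 mM Tris-HCl, 100 mM NaCl pH 7.4, with compound at 100, 50, 10 or 1 μM (0.5% DMSO), at room temperature. Ex/em 440/485 nm read for 42 h, in duplicate or triplicate, 2–4 runs. t1/2 and plateau F expressed relative to Aβ alone.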

[2] = molecular target: Amyloid-beta precursor protein (Homo sapiens) (UniProt P05067); assay: Inhibition of amyloid beta (1 to 42) (unknown origin) fibril formation assessed as extension of aggregation half life at compound/protein ratio of 10/1 after 42 hrs by ThT fluorescence assay relative to control; set-up: Activity: scale not given: the % may be the effect or the level left; procedure, shortened: as §1
[3] = molecular target: Amyloid-beta precursor protein (Homo sapiens) (UniProt P05067); assay: Inhibition of amyloid beta (1 to 42) (unknown origin) fibril formation assessed as decrease in fluorescence plateau at compound/protein ratio of 10/1 after 42 hrs by ThT fluorescence assay relative to control; conditions: concentration not given here; procedure, shortened: as §1
[4] = molecular target: Amyloid-beta precursor protein (Homo sapiens) (UniProt P05067); assay: Inhibition of amyloid beta (1 to 42) (unknown origin) fibril formation assessed as decrease in fluorescence plateau at compound/protein ratio of 1/1 after 42 hrs by ThT fluorescence assay relative to control; procedure, shortened: as §1
[5] = molecular target: Amyloid-beta precursor protein (Homo sapiens) (UniProt P05067); assay: Inhibition of amyloid beta (1 to 42) (unknown origin) oligomerization assessed as remaining monomer level at compound/protein ratio of 1/1 after 12 hrs by capillary electrophoresis (reference value: 19%)
Procedure, shortened: (§2)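 Aβ1-42 pretreated in 0.16% NH4OH, lyophilized, then reconstituted at 100 μM in 20 mM phosphate pH 7.4 with 2.5% DMSO, compound/peptide 1/1. Species separated in fused silica capillary (50 μm ID) with 80 mM phosphate pH 7.4 background electrolyte, −20 kV, 25 °C. UV detection at 190 nm; profiles taken at 0 and 12 h.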

[6] = molecular target: Amyloid-beta precursor protein (Homo sapiens) (UniProt P05067); assay: Binding affinity to synthetic 15N,13C-labelled recombinant amyloid beta (1 to 42) (unknown origin) at 0.4 mM after 2.5 weeks by saturation transfer difference method
Procedure, shortened: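 1D 1H STD at 5 °C in 50 mM sodium phosphate pH 7.4 with 10% D2O. Cascade of 50 ms Gaussian pulses (B1 0.1 kHz, 3 s total) applied alternately on-resonance at −0.7 ppm and off-resonance at +30 ppm. 320 scans (50 min). Ligand at 0.4 mM.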

[7] = molecular target: Amyloid-beta precursor protein (Homo sapiens) (UniProt P05067); assay: Binding affinity to amyloid beta (1 to 42) (unknown origin) by SPR analysis
Procedure, shortened: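 Aβ1-42 (0.05 μM in 10 mM sodium acetate pH 4.6) amine-coupled to an EDC/NHS-activated gold chip, then rinsed with 0.1% NH4OH to leave mainly monomer. Analytes in 150 mM PBS with 2% DMSO were injected at 12.5–200 μM for 1 min at 80 μL/min. DMSO solvent correction applied and the ethanolamine-blocked blank channel subtracted. Regeneration with 0.1% NH4OH.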

[8] = molecular target: Amyloid-beta precursor protein (Homo sapiens) (UniProt P05067); assay: Binding affinity to synthetic 15N,13C-labelled recombinant amyloid beta (1 to 42) (unknown origin) assessed as negative nuclear overhauser effect at 0.4 mM after 2.5 weeks by 2D NOESY method
Procedure, shortened: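 2D NOESY at 5 °C with 0.2 s mixing time. Synthetic Aβ1-42 in 50 mM sodium phosphate pH 7.4 with 10% D2O, ligand at 0.4 mM, recorded at 500 MHz.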

[9] = molecular target: Amyloid-beta precursor protein (Homo sapiens) (UniProt P05067); assay: Inhibition of amyloid beta (1 to 42) (unknown origin) fibril formation assessed as extension of aggregation half life at compound/protein ratio of 0.1/1 after 42 hrs by ThT fluorescence assay relative to control; set-up: Activity: scale not given: the % may be the effect or the level left; procedure, shortened: as §1
[10] = molecular target: Amyloid-beta precursor protein (Homo sapiens) (UniProt P05067); assay: Binding affinity to synthetic 15N,13C-labelled recombinant amyloid beta (1 to 42) (unknown origin) assessed as negative nuclear overhauser effect at 0.4 mM after 2.5 weeks by 1D 1H water LOGSY method
Procedure, shortened: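 WaterLOGSY at 5 °C in 50 mM sodium phosphate pH 7.4 with 10% D2O, synthetic Aβ1-42. Ligand at 0.4 mM. Selective water inversion with a 20 ms Gaussian pulse, 0.5 s mixing, 2 s recycle delay, 1200 scans (about 1 h), 500 MHz cryoprobe.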

[11] = molecular target: Amyloid-beta precursor protein (Homo sapiens) (UniProt P05067); assay: Inhibition of amyloid beta (1 to 42) (unknown origin) oligomerization assessed as formation of larger than dodecamers at compound/protein ratio of 1/1 at 12 hrs by capillary electrophoresis; procedure, shortened: as §2
[12] = molecular target: Amyloid-beta precursor protein (Homo sapiens) (UniProt P05067); assay: Inhibition of amyloid beta (1 to 42) (unknown origin) fibril formation assessed as decrease in fluorescence plateau at compound/protein ratio of 0.1/1 after 42 hrs by ThT fluorescence assay relative to control; conditions: concentration not given here; procedure, shortened: as §1
SH-SY5Y [13] = assay: Neuroprotective activity against amyloid beta (1 to 42)-induced toxicity in human SH-SY5Y cells assessed as cell viability at 0.25 to 5 uM after 24 hrs by MTS assay; assay type: functional, cell-based
Procedure, shortened: (§3)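 Aβ1-42 at 50 μM in sterile PBS pre-incubated 24 h at room temperature with 1, 5, 10 or 50 μM compound, then diluted 1:10 (5 μM Aβ final) onto SH-SY5Y cells. Cells seeded at 20 000/well in low-serum Optimem, 37 °C, 5% CO2, 24 h. Exposure a further 24 h in quadruplicate. MTS viability or LDH release read; assays repeated twice.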

SH-SY5Y [14] = assay: Neuroprotective activity against amyloid beta (1 to 42)-induced membrane damage in human SH-SY5Y cells at 0.1 to 5 uM after 24 hrs by LDH assay; assay type: functional, cell-based; procedure, shortened: as §3
Plasma = assay: Metabolic stability in 10% human plasma assessed as drug degradation at 1 uM after 24 hrs by HPLC analysis; assay type: ADME, cell-free
Procedure, shortened: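 Compounds taken from 40 μM DMSO stock to 1 μM in 10% human plasma/90% sterile PBS, held 24 h at 37 °C. Analysed by C18 HPLC with a 0–80% gradient (A: 0.1% TFA in water; B: 0.05% TFA in acetonitrile).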

Chain of Amyloid-beta precursor protein (Homo sapiens) (P05067 whole entry, the tested form may be a part): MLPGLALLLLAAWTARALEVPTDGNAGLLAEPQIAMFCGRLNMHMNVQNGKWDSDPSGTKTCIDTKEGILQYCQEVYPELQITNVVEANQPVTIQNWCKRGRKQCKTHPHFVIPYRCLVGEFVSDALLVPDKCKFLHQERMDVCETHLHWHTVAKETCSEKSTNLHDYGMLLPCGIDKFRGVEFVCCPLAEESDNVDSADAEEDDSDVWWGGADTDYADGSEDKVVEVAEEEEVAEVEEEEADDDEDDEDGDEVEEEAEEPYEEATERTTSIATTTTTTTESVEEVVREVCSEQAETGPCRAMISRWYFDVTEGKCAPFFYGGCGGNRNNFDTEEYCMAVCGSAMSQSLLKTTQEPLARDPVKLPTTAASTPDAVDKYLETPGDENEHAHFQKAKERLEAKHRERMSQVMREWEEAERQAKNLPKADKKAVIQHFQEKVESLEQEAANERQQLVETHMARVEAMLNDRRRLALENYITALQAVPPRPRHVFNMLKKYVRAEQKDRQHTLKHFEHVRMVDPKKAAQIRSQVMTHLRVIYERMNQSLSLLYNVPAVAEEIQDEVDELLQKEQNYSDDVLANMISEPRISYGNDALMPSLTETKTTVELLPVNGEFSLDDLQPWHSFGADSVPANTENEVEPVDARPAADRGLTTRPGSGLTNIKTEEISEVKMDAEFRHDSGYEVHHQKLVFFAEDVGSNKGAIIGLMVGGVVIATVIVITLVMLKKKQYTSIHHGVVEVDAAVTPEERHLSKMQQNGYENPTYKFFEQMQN

`COc1ccc(NC(C)=O)cc1C(=O)NNC(=O)[C@@H](NC(=O)CCOC[C@H]1OC(OCCCNC(=O)[C@@H](NC(=O)[C@H](C)NC(=O)OC(C)(C)C)C(C)C)[C@H](O)[C@@H](O)[C@@H]1O)C(C)C` (stereo partly drawn) was tested, and the Activity [1] was 138%, the Activity [2] was 379% and the inhibition [3] was 41%. For the same compound, the inhibition [4] was “inactive”.

In the case of `COc1ccc(NC(C)=O)cc1C(=O)NNC(=O)[C@H](CCCCN)NC(=O)CCOC[C@H]1OC(OCCCNC(=O)[C@@H](NC(=O)[C@H](C)NC(=O)OC(C)(C)C)C(C)C)[C@H](O)[C@@H](O)[C@@H]1O` (stereo partly drawn), the Activity [1] is reported as 154%, the inhibition [2] is reported as “Active” and the inhibition [3] is reported as 84%. For the same compound, the inhibition ([4]; concentration not given here) was 26%.

With `COc1ccc(NC(C)=O)cc1C(=O)NNC(=O)[C@H](CCCCN)NC(=O)CCOC[C@H]1O[C@@H](OCCCNC(=O)[C@@H](NC(=O)[C@H](C)N)C(C)C)[C@H](O)[C@@H](O)[C@@H]1O` the Activity [5] was 52%, the Activity [1] was 165% and the Activity [6] was “Active”. For the same compound, the Activity [7] was “Dose-dependent effect”, the inhibition [2] was “Active” and the inhibition [3] was 90%. For the same compound, the Activity [8] was “Active”, the Activity [9] was 129% and the inhibition ([4]; concentration not given here) was 34%. For the same compound, the Activity [10] was “Active”, the inhibition [11] was “Active” and the inhibition [12] was 16%.

`COC(=O)[C@H](CC(C)C)NC(=O)[C@@H](NC(=O)CCOC[C@H]1O[C@@H](OCCCNC(=O)[C@@H](NC(=O)[C@H](C)N)C(C)C)[C@H](O)[C@@H](O)[C@@H]1O)C(C)C` (H-AV[X1]VL-OMe) was tested, and the inhibition [1] was “inactive”, the Activity [7] was “Dose-dependent effect” and the Activity [2] was 280%. The inhibition [3] was 56%, the inhibition [4] was “inactive” and the Activity (SH-SY5Y [13]) was “Active”. The Activity (SH-SY5Y [14]) was “Active” and the Stability (Plasma) was “Unstable”.
